ChEMBL document CHEMBL1152239, “Development of mitochondria-targeted derivatives of resveratrol” (Bioorg Med Chem Lett, 2008)
Calls of active or inactive are those of the source. The rule behind the calls is not given here.

Legend:
HCT-116 = test: Drug uptake in human HCT116 cells at 10 uM after 25 mins by fluorescence microscopic method; format: ADME, cell-based; details: hct-116, 25 min
How it was run: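 Cultured HCT116 cells were imaged by fluorescence microscopy with excitation at 340 nm, just before compound addition and 25 min after it. Protonophore FCCP was then added and cells were imaged again 10 min later to check that the signal depends on membrane potential.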

[1] = Solubility in water; format: physicochemical
MEF [2] = test: Cytotoxicity against slow-growing MEF at 5 uM by tetrazolium salt reduction assay; format: cell-based; details: mouse
How it was run: (§1)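 MTT (tetrazolium salt reduction) read-out after cells grew for 3 days with the compound present, tested at 1 and 5 µM. Cell lines were C-26 mouse colon tumor cells and fast- and slow-growing non-tumoral mouse embryonic fibroblasts. Each measurement was run in quadruplicate and reported as average ± s.d.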

C26 = test: Cytotoxicity against mouse C26 cells at 5 uM by tetrazolium salt reduction assay; format: functional, cell-based; how it was run: as §1
MEF [3] = test: Cytotoxicity against fast-growing MEF at 5 uM by tetrazolium salt reduction assay; format: functional, cell-based; details: Mus musculus; how it was run: as §1
[4] = Drug uptake in rat liver mitochondria at 0.5 uM measured by TPP+ sensitive electrode; format: ADME; details: in vitro

Which Activity (HCT-116) does the source give for `CC(=O)Oc1cc(/C=C/c2ccc(OCCCC[P+](c3ccccc3)(c3ccccc3)c3ccccc3)cc2)cc(OC(C)=O)c1.[I-]` here?
Its Activity is “Active”.

And the solubility [1]?
The solubility was 97 µM.

And the Activity (MEF [2])?
Its Activity is “Not Active”.

What about the Activity (C26) of the same compound?
Its Activity is “Active”.

And the Activity (MEF [3])?
The Activity was “Active”.

What about the Activity [4] of the same compound?
The Activity was “Active”.

With `Oc1cc(O)cc(/C=C/c2ccc(OCCCC[P+](c3ccccc3)(c3ccccc3)c3ccccc3)cc2)c1.[I-]` as the compound, how does the Activity (HCT-116) read?
Its Activity is “Active”.

What about the solubility [1] of the same compound?
Its solubility is 31.2 µM.

And the Activity (MEF [2])?
Its Activity is “Not Active”.

And the Activity (C26)?
The Activity was “Active”.

What about the Activity (MEF [3]) of the same compound?
Its Activity is “Active”.
